# ChEMBL document CHEMBL4020721 (Eur J Med Chem, 2017)
# Columns and labels:
# NCI-H1993 [1] = test: Antitumor activity against human NCI-H1993 cells xenografted in BALB/c athymic nude mouse assessed as tumor growth inhibition at 1 mg/kg, po administered once daily for 3 weeks; format: functional; conditions: 504 h, read-out: TGI
# Method in brief: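 BALB/c nude mice, 5-6 weeks old, kept under SPF conditions, received 7×10^6 NCI-H1993 cells s.c. in the right flank. At 150-250 mm³ they were sorted and randomized, n=7 per group, with vehicle controls. Dosing was oral, once daily for 3 weeks. […] Mean±SEM, Student's t-test.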
# Rattus norvegicus = test: Oral bioavailability in Sprague-Dawley rat plasma at 6 mg/kg by UPLC-MS/MS analysis; format: ADME, organism-based; conditions: in vivo
# Method in brief: (§1)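 Male Sprague-Dawley rats (180-220 g) were fasted overnight with free access to water. Dosing was intravenous (n=2) or oral at 6 mg/kg (n=3). Heparinized blood was drawn from 0 to 1440 min. Plasma was frozen at -20°C, then precipitated with acetonitrile containing internal standard, centrifuged and analysed by UPLC-MS/MS.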
# Mus musculus [2] = test: Toxicity in BALB/c athymic nude mouse xenografted with human SNU5 cells assessed as body weight loss at 0.3 to 3 mg/kg, po administered once daily for 2 weeks; format: organism-based; conditions: in vivo, 336 h
# Method in brief: (§2)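 Female/male BALB/c nude mice (5-6 weeks, SPF). NCI-H1993 cells (7×10^6 in 140 µL) or SNU-5 cells (6×10^6 in 200 µL) injected s.c. into the right flank. Dosing started at mean tumour volume 150-250 mm³ (NCI-H1993) or 100-200 mm³ (SNU-5). Randomized, n = 7 (NCI-H1993) or 6 (SNU-5) per group. Oral dosing once daily; vehicle controls. Body weight and signs of toxicity monitored during treatment.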
# [3] = target: Fibroblast growth factor receptor 1 (Homo sapiens, UniProt P11362); test: Inhibition of FGFR1 (unknown origin) using FAM-labeled peptide as substrate preincubated for 5 to 10 mins followed by substrate/ATP addition measured after 30 to 60 mins by mobility shift assay
# Sequence of Fibroblast growth factor receptor 1 (P11362 whole entry): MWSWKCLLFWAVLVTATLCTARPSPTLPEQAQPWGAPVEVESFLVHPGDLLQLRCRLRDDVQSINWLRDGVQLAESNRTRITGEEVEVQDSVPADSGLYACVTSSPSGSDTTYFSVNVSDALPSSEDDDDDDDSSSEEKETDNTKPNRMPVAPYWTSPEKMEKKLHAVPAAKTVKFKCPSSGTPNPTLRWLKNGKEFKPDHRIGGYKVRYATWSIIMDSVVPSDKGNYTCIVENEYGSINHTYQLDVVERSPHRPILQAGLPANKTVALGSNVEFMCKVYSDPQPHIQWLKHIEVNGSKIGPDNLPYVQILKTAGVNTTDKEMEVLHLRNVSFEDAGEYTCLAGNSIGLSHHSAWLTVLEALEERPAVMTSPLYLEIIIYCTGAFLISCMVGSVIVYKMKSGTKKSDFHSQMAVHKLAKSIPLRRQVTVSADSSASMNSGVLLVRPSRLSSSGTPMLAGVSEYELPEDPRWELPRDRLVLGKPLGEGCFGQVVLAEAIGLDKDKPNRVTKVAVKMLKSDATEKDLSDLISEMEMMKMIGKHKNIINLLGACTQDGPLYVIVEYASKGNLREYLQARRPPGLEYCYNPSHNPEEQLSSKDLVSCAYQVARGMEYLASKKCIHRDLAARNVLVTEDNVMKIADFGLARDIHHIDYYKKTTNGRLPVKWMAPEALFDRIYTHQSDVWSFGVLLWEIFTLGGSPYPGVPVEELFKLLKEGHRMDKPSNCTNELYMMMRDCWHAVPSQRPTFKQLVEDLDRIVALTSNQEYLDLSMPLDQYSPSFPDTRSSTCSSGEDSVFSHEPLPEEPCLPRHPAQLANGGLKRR
# Method in brief: (§3)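 Caliper mobility-shift assay with FAM-labeled peptide substrate. Buffer: 50 mM HEPES pH 7.5, 0.0015% Brij-35, 10 mM MgCl2, 2 mM DTT, with kinase-specific enzyme levels. […] Incubation was 30-60 min at 28°C, stopped with EDTA buffer. Read-out was % conversion.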
# CYP3A4 = CYP3A4 (Homo sapiens, UniProt P08684); test: Time dependent irreversible inhibition of CYP3A4 in human liver microsomes at 10 uM preincubated with compound followed by NADPH addition by LC-MS/MS analysis; format: ADME; conditions: liver microsomes
# Sequence of CYP3A4 (P08684 whole entry): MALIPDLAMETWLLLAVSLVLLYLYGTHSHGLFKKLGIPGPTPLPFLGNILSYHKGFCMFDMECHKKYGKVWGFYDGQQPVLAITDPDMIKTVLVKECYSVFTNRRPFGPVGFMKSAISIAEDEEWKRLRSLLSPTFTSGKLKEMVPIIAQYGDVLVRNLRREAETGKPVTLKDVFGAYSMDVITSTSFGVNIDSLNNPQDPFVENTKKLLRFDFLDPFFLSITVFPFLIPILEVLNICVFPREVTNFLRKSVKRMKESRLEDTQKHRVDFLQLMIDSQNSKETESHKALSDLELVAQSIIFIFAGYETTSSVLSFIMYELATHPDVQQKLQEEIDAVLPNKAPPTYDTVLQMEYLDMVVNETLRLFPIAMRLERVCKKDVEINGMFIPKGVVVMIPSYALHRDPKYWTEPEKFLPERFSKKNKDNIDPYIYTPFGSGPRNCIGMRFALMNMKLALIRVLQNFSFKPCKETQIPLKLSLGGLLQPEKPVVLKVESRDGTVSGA
# Method in brief: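 HLM (0.2 mg/ml) with 10 µM compound were preincubated 0, 5, 10 or 20 min at 37°C with 1 mM NADPH or PBS. Substrate cocktail (halved concentrations) plus NADPH was then added for 10 min. Metabolites were measured by LC-MS/MS. Kobs is the slope of relative activity versus preincubation time.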
# [4] = target: Proto-oncogene tyrosine-protein kinase receptor Ret (Homo sapiens, UniProt P07949); test: Inhibition of RET (unknown origin) using FAM-labeled peptide as substrate preincubated for 5 to 10 mins followed by substrate/ATP addition measured after 30 to 60 mins by mobility shift assay; method in brief: as §3
# Sequence of Proto-oncogene tyrosine-protein kinase receptor Ret (P07949 whole entry): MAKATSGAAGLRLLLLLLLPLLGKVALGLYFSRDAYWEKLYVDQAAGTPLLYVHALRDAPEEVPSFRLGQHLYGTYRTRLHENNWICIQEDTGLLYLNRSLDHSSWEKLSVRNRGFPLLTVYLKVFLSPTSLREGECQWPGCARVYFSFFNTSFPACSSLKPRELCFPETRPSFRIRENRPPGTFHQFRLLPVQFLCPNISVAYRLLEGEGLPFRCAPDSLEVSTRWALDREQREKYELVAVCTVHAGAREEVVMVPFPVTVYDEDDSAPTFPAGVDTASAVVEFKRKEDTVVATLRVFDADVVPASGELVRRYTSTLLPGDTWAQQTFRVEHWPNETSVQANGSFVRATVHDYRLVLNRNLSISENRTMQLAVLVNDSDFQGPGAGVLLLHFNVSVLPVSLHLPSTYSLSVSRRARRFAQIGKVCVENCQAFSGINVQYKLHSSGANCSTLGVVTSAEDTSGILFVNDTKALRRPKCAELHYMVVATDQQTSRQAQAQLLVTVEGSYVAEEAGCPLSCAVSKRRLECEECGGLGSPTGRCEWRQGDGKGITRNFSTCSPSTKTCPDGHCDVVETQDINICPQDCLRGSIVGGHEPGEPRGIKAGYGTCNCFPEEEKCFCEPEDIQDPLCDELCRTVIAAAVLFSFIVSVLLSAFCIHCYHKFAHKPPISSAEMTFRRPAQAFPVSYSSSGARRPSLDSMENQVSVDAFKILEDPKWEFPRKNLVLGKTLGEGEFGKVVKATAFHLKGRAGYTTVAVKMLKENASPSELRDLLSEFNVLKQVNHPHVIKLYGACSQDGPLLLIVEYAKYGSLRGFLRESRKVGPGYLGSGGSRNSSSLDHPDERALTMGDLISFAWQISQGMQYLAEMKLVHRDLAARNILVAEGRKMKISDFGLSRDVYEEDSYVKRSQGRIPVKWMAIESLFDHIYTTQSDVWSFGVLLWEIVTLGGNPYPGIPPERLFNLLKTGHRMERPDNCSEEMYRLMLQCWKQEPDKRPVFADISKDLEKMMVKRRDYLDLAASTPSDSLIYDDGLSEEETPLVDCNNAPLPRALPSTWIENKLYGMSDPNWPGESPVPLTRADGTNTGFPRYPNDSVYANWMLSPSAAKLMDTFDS
# SNU-5 = test: Antitumor activity against human SNU5 cells xenografted in BALB/c athymic nude mouse assessed as tumor regression at 3 mg/kg, po administered once daily for 2 weeks; format: functional
# Method in brief: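 Nude BALB/c mice, 5-6 weeks old, under SPF conditions, were implanted s.c. in the right flank with 6×10^6 SNU-5 cells. Groups were sorted at 100-200 mm³, n=6, with vehicle controls. Oral dosing once daily for 2 weeks. Percent tumor regression = 100% × (treated day 0 − treated final)/treated day 0. Mean±SEM, Student's t-test.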
# Ephrin type-B receptor 2 = Ephrin type-B receptor 2 (Homo sapiens, UniProt P29323); test: Inhibition of EPHB2 (unknown origin) using FAM-labeled peptide as substrate preincubated for 5 to 10 mins followed by substrate/ATP addition measured after 30 to 60 mins by mobility shift assay; method in brief: as §3
# Sequence of Ephrin type-B receptor 2 (P29323 whole entry): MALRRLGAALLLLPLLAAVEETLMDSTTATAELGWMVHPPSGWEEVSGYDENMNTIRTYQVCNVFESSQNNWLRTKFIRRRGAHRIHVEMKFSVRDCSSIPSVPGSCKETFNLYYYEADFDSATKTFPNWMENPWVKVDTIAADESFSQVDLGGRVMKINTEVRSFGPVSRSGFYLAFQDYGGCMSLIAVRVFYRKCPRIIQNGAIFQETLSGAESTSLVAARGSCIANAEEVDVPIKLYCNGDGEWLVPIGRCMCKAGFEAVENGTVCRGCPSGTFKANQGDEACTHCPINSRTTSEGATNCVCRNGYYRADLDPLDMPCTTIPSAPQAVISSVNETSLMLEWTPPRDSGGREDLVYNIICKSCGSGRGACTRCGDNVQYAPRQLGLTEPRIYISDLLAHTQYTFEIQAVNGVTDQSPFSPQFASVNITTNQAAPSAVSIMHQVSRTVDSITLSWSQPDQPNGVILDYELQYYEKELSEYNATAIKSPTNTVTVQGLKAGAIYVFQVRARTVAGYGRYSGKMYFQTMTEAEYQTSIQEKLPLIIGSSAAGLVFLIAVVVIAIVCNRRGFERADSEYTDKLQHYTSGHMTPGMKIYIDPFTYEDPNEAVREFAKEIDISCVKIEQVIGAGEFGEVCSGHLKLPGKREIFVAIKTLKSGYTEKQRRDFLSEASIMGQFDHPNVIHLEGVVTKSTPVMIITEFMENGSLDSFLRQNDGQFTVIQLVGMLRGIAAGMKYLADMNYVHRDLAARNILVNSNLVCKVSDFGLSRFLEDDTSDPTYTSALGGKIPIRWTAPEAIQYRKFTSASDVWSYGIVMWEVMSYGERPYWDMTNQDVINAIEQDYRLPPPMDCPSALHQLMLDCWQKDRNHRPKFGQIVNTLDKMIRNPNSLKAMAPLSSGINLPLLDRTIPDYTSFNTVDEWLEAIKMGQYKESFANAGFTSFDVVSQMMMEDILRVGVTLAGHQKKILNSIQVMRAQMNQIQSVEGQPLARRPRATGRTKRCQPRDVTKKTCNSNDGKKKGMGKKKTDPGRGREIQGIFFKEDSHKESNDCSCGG
# [5] = target: Epidermal growth factor receptor (Homo sapiens, UniProt P00533); test: Inhibition of EGFR (unknown origin) using FAM-labeled peptide as substrate preincubated for 5 to 10 mins followed by substrate/ATP addition measured after 30 to 60 mins by mobility shift assay; method in brief: as §3
# Mus musculus [6] = test: Toxicity in BALB/c athymic nude mouse xenografted with human SNU5 cells assessed as apparent toxicity parameters at 0.3 to 3 mg/kg, po administered once daily for 2 weeks; format: organism-based; conditions: in vivo, 336 h; method in brief: as §2
# [7] = target: Vascular endothelial growth factor receptor 1 (Homo sapiens, UniProt P17948); test: Inhibition of FLT1 (unknown origin) using FAM-labeled peptide as substrate preincubated for 5 to 10 mins followed by substrate/ATP addition measured after 30 to 60 mins by mobility shift assay; method in brief: as §3
# [8] = target: Platelet-derived growth factor receptor beta (Homo sapiens, UniProt P09619); test: Inhibition of PDGFRbeta (unknown origin) using FAM-labeled peptide as substrate preincubated for 5 to 10 mins followed by substrate/ATP addition measured after 30 to 60 mins by mobility shift assay; method in brief: as §3
# Sequence of Platelet-derived growth factor receptor beta (P09619 whole entry): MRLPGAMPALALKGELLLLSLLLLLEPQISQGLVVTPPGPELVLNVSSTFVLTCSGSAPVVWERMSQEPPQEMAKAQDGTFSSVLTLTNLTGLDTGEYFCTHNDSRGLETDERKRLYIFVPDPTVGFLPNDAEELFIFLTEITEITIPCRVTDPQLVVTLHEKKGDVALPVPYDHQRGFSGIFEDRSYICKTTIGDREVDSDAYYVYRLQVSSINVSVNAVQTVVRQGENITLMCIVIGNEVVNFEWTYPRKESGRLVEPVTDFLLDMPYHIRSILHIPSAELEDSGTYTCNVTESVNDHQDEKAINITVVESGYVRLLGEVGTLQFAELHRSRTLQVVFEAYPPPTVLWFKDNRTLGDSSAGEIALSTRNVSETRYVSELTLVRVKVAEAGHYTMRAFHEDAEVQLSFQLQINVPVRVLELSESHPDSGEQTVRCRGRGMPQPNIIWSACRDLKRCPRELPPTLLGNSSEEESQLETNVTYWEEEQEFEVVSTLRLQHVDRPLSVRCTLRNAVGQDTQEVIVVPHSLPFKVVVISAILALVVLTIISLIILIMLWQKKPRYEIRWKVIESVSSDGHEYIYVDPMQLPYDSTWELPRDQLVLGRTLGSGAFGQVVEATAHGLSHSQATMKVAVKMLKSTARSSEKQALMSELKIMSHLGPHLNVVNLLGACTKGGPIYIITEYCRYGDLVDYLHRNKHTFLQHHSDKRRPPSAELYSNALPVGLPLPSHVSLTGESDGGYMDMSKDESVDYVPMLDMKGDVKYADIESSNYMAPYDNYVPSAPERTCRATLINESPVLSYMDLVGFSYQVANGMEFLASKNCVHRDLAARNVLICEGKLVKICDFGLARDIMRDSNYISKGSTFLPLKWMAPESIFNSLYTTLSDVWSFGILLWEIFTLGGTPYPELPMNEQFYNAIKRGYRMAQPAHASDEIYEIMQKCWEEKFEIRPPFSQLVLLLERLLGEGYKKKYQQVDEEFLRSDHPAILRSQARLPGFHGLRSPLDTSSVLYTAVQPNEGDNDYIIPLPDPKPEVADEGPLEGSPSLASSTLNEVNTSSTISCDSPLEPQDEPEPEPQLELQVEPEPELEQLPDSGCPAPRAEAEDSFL
# CYP2D6 = CYP2D6 (Homo sapiens, UniProt P10635); test: Reversible inhibition of CYP2D6 in human liver microsomes at 10 uM after 20 mins in presence of NADPH by LC-MS/MS analysis; format: ADME; conditions: liver microsomes
# Sequence of CYP2D6 (P10635 whole entry): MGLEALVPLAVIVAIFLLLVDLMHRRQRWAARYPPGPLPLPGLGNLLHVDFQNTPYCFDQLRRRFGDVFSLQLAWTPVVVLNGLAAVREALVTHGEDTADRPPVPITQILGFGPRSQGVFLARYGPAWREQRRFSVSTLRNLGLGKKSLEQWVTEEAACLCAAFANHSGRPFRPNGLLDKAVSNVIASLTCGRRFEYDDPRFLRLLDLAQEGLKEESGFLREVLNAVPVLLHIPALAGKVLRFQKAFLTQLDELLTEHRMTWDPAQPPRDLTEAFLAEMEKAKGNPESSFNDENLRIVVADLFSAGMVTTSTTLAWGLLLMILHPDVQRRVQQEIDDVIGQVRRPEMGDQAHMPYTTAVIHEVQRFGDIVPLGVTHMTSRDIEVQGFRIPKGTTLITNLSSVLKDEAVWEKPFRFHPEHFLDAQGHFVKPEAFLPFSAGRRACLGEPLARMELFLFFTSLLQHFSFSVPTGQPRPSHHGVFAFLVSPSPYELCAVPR
# [9] = Cmax in Sprague-Dawley rat plasma at 6 mg/kg, po by UPLC-MS/MS analysis; format: ADME, organism-based; set-up: dose 6 mg/kg, route oral; method in brief: as §1
# NCI-H1993 [10] = test: Growth inhibition of human NCI-H1993 cells after 72 hrs by CCK-8 assay; format: functional, cell-based; conditions: nci-h1993
compound,measurement,setting,value
CC(c1cc2cc(-c3cnn(C)c3)cnc2cc1F)n1nnc2ncc(-c3cnn(CCO)c3)nc21 (stereo in doubt; 14),inhibition in vivo at 1 mg/kg,NCI-H1993 [1],78.7%
same,F,Rattus norvegicus,12.1%
same,Activity,Mus musculus [2],Non-Toxic
same,IC50,[3],> 30 µM
same,inhibition at 10 µM,CYP3A4,< 50%
same,IC50,[4],> 30 µM
same,Activity,SNU-5,87.9%
same,IC50,Ephrin type-B receptor 2,> 30 µM
same,IC50,[5],> 30 µM
same,Activity,Mus musculus [6],Non-Toxic
same,IC50,[7],> 30 µM
same,IC50,[8],> 30 µM
same,"inhibition at 20 min, 10 µM",CYP2D6,< 50%
same,Cmax,[9],135 ng/mL
same,IC50,NCI-H1993 [10],0.0011 µM
